# Sampled rows, rich in hits. Any-hit rate of the full collection: about 2%.
# TCR CD3 inh: blocks the human TCR-CD3 interaction; inhibition, % at 9.4 µM; TAMRA-labeled TCR probe fluorescence, biochemical; 360,000 tested, 0.37% active; AID 651800; in the data active means inhibition above about 19%;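 further: recombinant mutant TCR 2C K166C tagged with TAMRA read by polarization; 0% = receptor in buffer alone and 100% = receptor with positive control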
# HTRA1 inh: blocks human HTRA1 serine peptidase | Q92743 | recombinant HTRA1, FP-rhodamine activity-based probe, fluorescence polarization | inhibition, % at 5.96 µM | 340,000 tested, 0.5% active; in the data active means inhibition above about 36%;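 further: 0% = enzyme with DMSO and 100% = wells lacking enzyme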
# Target sequence (Q92743 whole entry, looked up): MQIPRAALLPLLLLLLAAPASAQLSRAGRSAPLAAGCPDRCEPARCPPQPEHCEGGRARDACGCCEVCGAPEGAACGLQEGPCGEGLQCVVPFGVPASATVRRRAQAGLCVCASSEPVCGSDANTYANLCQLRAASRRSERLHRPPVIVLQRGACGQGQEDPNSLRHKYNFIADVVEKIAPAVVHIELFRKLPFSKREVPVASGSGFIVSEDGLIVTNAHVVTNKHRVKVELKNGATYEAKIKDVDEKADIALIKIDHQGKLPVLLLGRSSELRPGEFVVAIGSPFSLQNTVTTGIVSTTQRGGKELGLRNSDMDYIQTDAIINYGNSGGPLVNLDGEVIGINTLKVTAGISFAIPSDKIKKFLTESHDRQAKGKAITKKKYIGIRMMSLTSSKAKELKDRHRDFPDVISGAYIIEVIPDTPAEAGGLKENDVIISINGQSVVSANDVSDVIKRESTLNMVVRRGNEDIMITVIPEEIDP
# ABHD4 inh: inhibits mouse alpha/beta hydrolase domain 4 | AID 720543 | inhibition, % at 8.92 µM | purified mABHD4, FP-Rh probe fluorescence polarization | 370,000 tested, 0.54% active;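 active means inhibition exceeding the mean over every tested compound plus 3 SD, cut at about 30% in these data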;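 further: 0% = plate median of compound wells and 100% = S159A mutant with DMSO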
#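 Test system: mouse ABHD4 enzyme, wild type. Reagent: FP-Rh fluorescent activity-based probe, added after compound pre-incubation. Timing: pre-incubation 45 min, probe exposure 60 min, at 25 °C. Technique: FP readout, ex 525 nm / em 598 nm. Benchmarks: high control S159A mutant with DMSO, low control median of compound wells.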
# TDP2 inh: blocks human TDP2 phosphodiesterase activity. O95551. AID 720702. 370,000 tested, 0.34% active. inhibition, % at 12.8 µM. recombinant TDP2, T5PNP hydrolysis, p-nitrophenol absorbance 415 nm;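 active means inhibition above the mean of all tested compounds plus 3 SD, set per campaign, cut at about 25% in these data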;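 further: 0% = DMSO with enzyme and 100% = buffer with substrate but no TDP2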
#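 Incubation: 2 h at 37 °C; Test system: recombinant human TDP2; Quantity: enzyme 120 nM; Read-out basis: percent inhibition; Medium: 50 mM Tris-HCl pH 7.5 with Mg2+, KCl, DTT, BSA; Repeats: single replicate; Compound: 12.8 µM single point, 1% DMSO; Signal: epi absorbance; Reagent: 5 mM T5PNP chromogenic substrate; Benchmarks: no-enzyme high, DMSO-plus-enzyme low.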
# PAD4 inh: PAD4 (human) enzyme inhibition; recombinant PAD4, RCA probe fluorescence polarization; 330,000 tested, 0.41% active; Q9UM07; inhibition, % at 6.36 µM;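 active means percent inhibition above a cutoff equal to the mean of all tested compounds plus 3 SD, cut at about 15% in these data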;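 further: 0% = PAD4 with RCA probe and DMSO and 100% = probe without PAD4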
# SIAE inh: human SIAE inhibition, primary screen; inhibition, % at 9.66 µM; 370,000 tested, 0.69% active; Q9HAT2; AID 1053197; SIAE FP-Rh probe binding, fluorescence polarization;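 active means inhibition above a cutoff: mean of compounds within the control limits plus 3 SD of those, cut at about 17% in these data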;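 further: 0% = plate median of compound wells and 100% = probe without SIAE protein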
# SIAE inh conf: human SIAE inhibition, confirmation | SIAE FP-Rh activity-based probe, fluorescence polarization | inhibition, % at 9.66 µM | AID 1117263 | shares compounds with SIAE inh | 2,300 tested, 13% active;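 active means mean inhibition of the replicates above the hit cutoff set in the primary screen, cut at about 17% in these data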;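 further: 0% = SIAE with DMSO and probe and 100% = probe without SIAE; inhibitors lower polarization as more probe stays unbound to SIAE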
# Numbers without * were called inactive; . = no result given.
SMILES,TCR CD3 inh,HTRA1 inh,ABHD4 inh,TDP2 inh,PAD4 inh,SIAE inh,SIAE inh conf
COC(=O)CCCc1nc2ccccc2s1,7,-5,5,-12,-3,63*,0
CC(C)=NNc1cc([N+](=O)[O-])cc2c1C(=O)N(C)S2=O (centres undefined),-2,4,5,-1,-1,17*,1
CC1(C(=O)NNC(=O)c2cccc([N+](=O)[O-])c2)CC1Br (centres undefined),-5,0,-5,1,.,4,.
Cc1ccc(S(=O)(=O)/N=C2/NC(=O)/C(=C\c3ccccc3)S2)cc1,5,-47,-47,9,-7,-20,.
CCOC(=O)c1ccccc1NC(=O)COC(=O)CCC(=O)c1ccc(C)cc1,-5,-11,4,8,-3,20*,-4
O=C(CSC(=S)N1CCCCC1)Nc1ncc2c(n1)CCCC2=O,3,-1,-12,-5,1,-5,.
COc1ccc2c3c(cccc13)C(=O)N(O)C2=O,-3,0,9,2,4,5,.
Cc1cccc(NC(=O)CNC(=O)[C@H]2O[C@@H](n3ccc(N)nc3=O)[C@H](O)[C@@H]2O)c1C,4,.,7,2,.,0,.
O=C(NCCCc1ccccc1)OC1CCC12CCC(c1ccccc1)CC2 (centres undefined),.,.,-4,-8,.,-5,.
C[C@@H]1CN([C@@H](C)CO)C(=O)CCCn2nncc2CO[C@@H]1CN(C)C(=O)Nc1ccc(C(F)(F)F)cc1,9,0,0,-8,.,-6,.
O=C(CCC(=O)OCC(F)(F)C(F)F)Nc1ccc(Cl)cc1,3,2,-3,-9,0,18*,3
Cc1nn(Cc2ccc(Cl)cc2Cl)c(C)c1NC(=O)C1C2CCC(O2)C1C(=O)O (centres undefined),4,-5,0,-5,1,20*,3
CC(=O)Nc1ccc(C(=O)COC(=O)CCc2ccccc2)c(F)c1,0,-12,-6,-3,1,3,.
Cc1cc(C)n2c(Nc3ccc4c(c3)OCCO4)c(-c3cc4ccccc4o3)nc2n1,-9,.,18,-2,.,11,.
COc1cc(S(=O)(=O)NCc2ccccc2)ccc1F,-5,-2,0,-3,-4,19*,-3
Cc1ccc(NS(=O)(=O)c2cc([N+](=O)[O-])ccc2NNC(=S)Nc2cc(C)ccc2C)c(C)c1,3,36,-28,6,-7,31*,1
CC(=O)N1[C@@H](CO)[C@@H](c2ccc(-c3cccc(F)c3)cc2)[C@@H]1CNCC1CCC1,.,.,3,-4,.,-9,.
COc1ccccc1CNC(=O)C1CCCN(S(C)(=O)=O)C1 (centres undefined),5,-3,4,4,-1,23*,-1
COc1ccccc1OC(C)C(=O)Nc1ccccc1C(=O)NCc1cccnc1 (centres undefined),-5,5,-2,0,1,-9,.
Cc1c(CCC(=O)O)c(=O)oc2c(C)c(OCc3cc4c(cc3Cl)OCO4)ccc12,-2,9,-11,5,-1,-18,.
O=C(Nc1ccc2cn[nH]c2c1)c1c(Cl)cccc1Cl,2,-8,-2,-6,0,-1,.
CCn1cnc2cc(NCc3cccs3)ccc21,3,3,3,-5,1,21*,2
O=C(O)CCc1n[nH]c(=S)[nH]c1=O,-3,7,1,1,2,17*,2
COc1ccc(-n2sc3c(c2=S)-c2cc(OC)ccc2NC3(C)C)cc1,2,9,6,-10,0,13,.
CCC12CCCN3CCc4c(n(c5ccccc45)C(O)(C(=O)OC)C1)C32 (centres undefined),9,14,10,22,-2,21*,3
COC(=O)C1CCN(C(=O)COC(=O)CNC(=O)c2ccc(Cl)cc2Cl)CC1,-5,11,2,6,1,20*,-4

# Bioassay records deposited in PubChem by The Scripps Research Institute Molecular Screening Center.
